From ChEMBL document CHEMBL1124128, “Angiotensin-converting enzyme inhibitors. Mercaptan, carboxyalkyl dipeptide, and phosphinic acid inhibitors incorporating 4-substituted prolines” (J Med Chem, 1988)

biological target: T1, Angiotensin-converting enzyme (Rattus norvegicus) (UniProt P47820); assay: In vitro inhibition of rat Angiotensin I converting enzyme; settings: not given
T1 sequence (whole entry): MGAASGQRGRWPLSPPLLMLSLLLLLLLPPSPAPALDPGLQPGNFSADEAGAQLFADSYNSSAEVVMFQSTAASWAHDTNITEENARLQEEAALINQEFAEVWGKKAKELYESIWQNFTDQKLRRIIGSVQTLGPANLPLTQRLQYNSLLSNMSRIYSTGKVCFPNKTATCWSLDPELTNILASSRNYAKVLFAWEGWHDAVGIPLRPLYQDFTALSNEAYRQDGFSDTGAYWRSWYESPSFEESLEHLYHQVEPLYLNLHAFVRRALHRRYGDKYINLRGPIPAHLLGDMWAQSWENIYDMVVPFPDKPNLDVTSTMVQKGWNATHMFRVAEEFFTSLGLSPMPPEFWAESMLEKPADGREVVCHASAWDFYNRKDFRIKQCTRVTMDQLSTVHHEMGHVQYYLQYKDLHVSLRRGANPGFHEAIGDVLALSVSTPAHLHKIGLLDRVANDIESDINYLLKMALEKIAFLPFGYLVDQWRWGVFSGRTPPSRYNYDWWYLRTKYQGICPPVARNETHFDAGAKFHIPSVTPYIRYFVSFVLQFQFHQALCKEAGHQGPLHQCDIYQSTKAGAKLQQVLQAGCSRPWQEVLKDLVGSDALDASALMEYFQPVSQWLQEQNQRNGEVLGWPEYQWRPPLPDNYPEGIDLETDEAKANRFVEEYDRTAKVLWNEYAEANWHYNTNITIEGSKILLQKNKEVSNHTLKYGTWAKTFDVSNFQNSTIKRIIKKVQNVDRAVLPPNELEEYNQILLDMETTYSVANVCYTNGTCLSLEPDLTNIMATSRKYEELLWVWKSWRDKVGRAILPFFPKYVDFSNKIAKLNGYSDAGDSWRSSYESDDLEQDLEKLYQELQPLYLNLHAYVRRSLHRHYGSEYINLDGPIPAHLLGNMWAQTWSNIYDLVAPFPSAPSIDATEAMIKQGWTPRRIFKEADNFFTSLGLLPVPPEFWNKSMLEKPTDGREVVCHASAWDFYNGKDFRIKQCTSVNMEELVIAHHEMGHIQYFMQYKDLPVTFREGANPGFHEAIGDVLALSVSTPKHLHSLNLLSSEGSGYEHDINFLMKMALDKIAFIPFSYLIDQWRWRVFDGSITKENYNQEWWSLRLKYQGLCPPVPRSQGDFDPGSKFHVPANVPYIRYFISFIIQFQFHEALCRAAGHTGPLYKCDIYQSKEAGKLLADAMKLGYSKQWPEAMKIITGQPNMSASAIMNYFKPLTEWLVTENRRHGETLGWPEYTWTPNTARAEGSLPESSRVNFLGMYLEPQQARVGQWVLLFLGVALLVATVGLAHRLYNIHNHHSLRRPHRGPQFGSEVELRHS

Compound `O=C(O)[C@@H]1C[C@H](c2ccccc2)CN1C(=O)CP(=O)(O)CCCCc1ccccc1` has a T50 of 7 nM.

tested on: Rattus norvegicus; assay: % Inhibition of angiotensin-I induced pressor response in normotensive rats after intravenous dosing of 0.05 umol/kg; format: functional; settings: not given
In short: (§1)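 Male Sprague–Dawley rats (225–275 g) fitted with indwelling abdominal aorta and vena cava catheters, recovered at least 2 weeks, then tested conscious and unrestrained. Aortic pressure was recorded directly. Pressor responses to AI (310 ng/kg iv) and AII (100 ng/kg iv) were taken before dosing. Compound was given iv in water or 5% NaHCO3, and responses were followed up to 70 min. Maximum % inhibition is the mean of four animals per dose.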

First: C[C@H](N[C@@H](CCc1ccccc1)C(=O)O)C(=O)N1C[C@@H](C2CCCCC2)C[C@H]1C(=O)O
Second: C[C@H](N[C@@H](CCc1ccccc1)C(=O)O)C(=O)N1CCC[C@H]1C(=O)O [ENALAPRILAT ANHYDROUS]
The inhibition in vivo at 0.05 µmol/kg of the first is lower: 48% for the first, 67% for the second.

First: C[C@H](N[C@@H](CCc1ccccc1)C(=O)O)C(=O)N1C[C@H](Sc2ccccc2)C[C@H]1C(=O)O
Second: C[C@H](N[C@@H](CCc1ccccc1)C(=O)O)C(=O)N1C[C@@H](Sc2ccccc2)C[C@H]1C(=O)O
The inhibition in vivo at 0.05 µmol/kg of the first is higher: 94% for the first, 43% for the second.

Going from `CS[C@@H]1C[C@@H](C(=O)O)N(C(=O)[C@H](C)N[C@@H](CCc2ccccc2)C(=O)O)C1` to `O=C(O)[C@@H]1C[C@H](c2ccccc2)CN1C(=O)CP(=O)(O)CCCCc1ccccc1`, the inhibition in vivo at 0.05 µmol/kg falls from 69% to 16%.

tested on: Rattus norvegicus; assay: % Inhibition of angiotensin-I induced pressor response in normotensive rats after intravenous dosing of 0.15 umol/kg; format: functional; settings: not given
In short: (§2)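 Conscious, unrestrained male Sprague–Dawley rats (225–275 g) with indwelling aortic and vena caval catheters, allowed at least 2 weeks of recovery. Aortic pressure recorded directly. Baseline pressor responses to AI (310 ng/kg iv) and AII (100 ng/kg iv) were taken first. Compound was given iv in 0.1 mL water or 5% NaHCO3, and responses were followed for up to 70 min. Maximum % inhibition is the mean of four animals per dose.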

Compared with `C[C@H](N[C@@H](CCc1ccccc1)C(=O)O)C(=O)N1C[C@@H](C2CCCCC2)C[C@H]1C(=O)O`, `C[C@H](N[C@@H](CCc1ccccc1)C(=O)O)C(=O)N1CCC[C@H]1C(=O)O` [ENALAPRILAT ANHYDROUS] is lower in inhibition in vivo at 0.15 µmol/kg: 92% for the first, 90% for the second.

Going from `CS[C@@H]1C[C@@H](C(=O)O)N(C(=O)[C@H](C)N[C@@H](CCc2ccccc2)C(=O)O)C1` to `C[C@H](N[C@@H](CCc1ccccc1)C(=O)O)C(=O)N1C[C@@H](Sc2ccccc2)C[C@H]1C(=O)O`, the inhibition in vivo at 0.15 µmol/kg rises from 77% to 85%.

`O=C(O)[C@@H]1C[C@H](c2ccccc2)CN1C(=O)CP(=O)(O)CCCCc1ccccc1` was tested, and the inhibition in vivo at 0.15 µmol/kg was 69%.

tested on: Rattus norvegicus; assay: % Inhibition of angiotensin-I induced pressor response in normotensive rats after peroral dosing of 5 umol/kg; format: functional; settings: po
In short: (§3)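 Conscious, unrestrained catheterized male Sprague–Dawley rats (225–275 g) had direct aortic pressure recording. Baseline pressor responses were taken to AI (310 ng/kg iv) and AII (100 ng/kg iv). Compound was given orally in water, 5% NaHCO3 or 1% agar suspension. AI and AII responses were then tracked up to 280 min. Maximum % inhibition is the mean response of four animals per dose.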

Going from `CCOC(=O)[C@H](CCc1ccccc1)N[C@@H](C)C(=O)N1C[C@@H](Sc2ccccc2)C[C@H]1C(=O)O` to `C[C@H](N[C@@H](CCc1ccccc1)C(=O)O)C(=O)N1C[C@@H](Sc2ccccc2)C[C@H]1C(=O)O`, the inhibition in vivo at 5 µmol/kg falls from 86% to 67%.

Going from `CCOC(=O)[C@H](CCc1ccccc1)N[C@@H](C)C(=O)N1CCC[C@H]1C(=O)O` to `C[C@H](N[C@@H](CCc1ccccc1)C(=O)O)C(=O)N1CCC[C@H]1C(=O)O` [ENALAPRILAT ANHYDROUS], the inhibition in vivo at 5 µmol/kg falls from 83% to 46%.

tested on: Rattus norvegicus; assay: % Inhibition of angiotensin-I induced pressor response in normotensive rats after peroral dosing of 1.5 umol/kg; format: functional; settings: po; in short: as §3

Compared with `CCOC(=O)[C@H](CCc1ccccc1)N[C@@H](C)C(=O)N1C[C@@H](Sc2ccccc2)C[C@H]1C(=O)O`, `C[C@H](N[C@@H](CCc1ccccc1)C(=O)O)C(=O)N1C[C@@H](Sc2ccccc2)C[C@H]1C(=O)O` is lower in inhibition in vivo at 1.5 µmol/kg: 81% for the first, 31% for the second.

With `CCOC(=O)[C@H](CCc1ccccc1)N[C@@H](C)C(=O)N1CCC[C@H]1C(=O)O` the inhibition in vivo at 1.5 µmol/kg was 84%.

tested on: Rattus norvegicus; assay: % Inhibition of angiotensin-I induced pressor response in normotensive rats after peroral dosing of 0.5 umol/kg; format: functional; settings: po; in short: as §3

Compared with `CCOC(=O)[C@H](CCc1ccccc1)N[C@@H](C)C(=O)N1C[C@@H](Sc2ccccc2)C[C@H]1C(=O)O`, `C[C@H](N[C@@H](CCc1ccccc1)C(=O)O)C(=O)N1C[C@@H](Sc2ccccc2)C[C@H]1C(=O)O` is lower in inhibition in vivo at 0.5 µmol/kg: 29% for the first, 23% for the second.

`CCOC(=O)[C@H](CCc1ccccc1)N[C@@H](C)C(=O)N1CCC[C@H]1C(=O)O` showed an inhibition in vivo at 0.5 µmol/kg of 50%.

tested on: Rattus norvegicus; assay: % Inhibition of angiotensin-I induced pressor response in normotensive rats after peroral dosing of 15 umol/kg; format: functional; settings: po; in short: as §3

First: C[C@H](N[C@@H](CCc1ccccc1)C(=O)O)C(=O)N1C[C@@H](Sc2ccccc2)C[C@H]1C(=O)O
Second: C[C@H](N[C@@H](CCc1ccccc1)C(=O)O)C(=O)N1CCC[C@H]1C(=O)O [ENALAPRILAT ANHYDROUS]
The inhibition in vivo at 15 µmol/kg of the first is lower: 78% for the first, 85% for the second.

biological target: T2, Angiotensin-converting enzyme (Rattus norvegicus, UniProt P47820); assay: In vitro inhibitory activity against angiotensin I converting enzyme of rats.; settings: read-out: I50
T2 sequence (P47820 whole entry): T1 sequence (whole entry)

`CO[C@@H]1C[C@@H](C(=O)O)N(C(=O)[C@H](C)CS)C1` and `C[C@H](CS)C(=O)N1C[C@@H](Oc2ccc3ccccc3c2)C[C@H]1C(=O)O` are within 1.5-fold of each other in IC50: 12 nM for the first, 13 nM for the second.

`C[C@H](N[C@@H](CCc1ccccc1)C(=O)O)C(=O)N1C[C@@H](C2CCCCC2)C[C@H]1C(=O)O` and `CS[C@@H]1C[C@@H](C(=O)O)N(C(=O)[C@H](C)N[C@@H](CCc2ccccc2)C(=O)O)C1` are the same in IC50: 5 nM for the first, 5 nM for the second.

`C[C@H](N[C@@H](CCc1ccccc1)C(=O)O)C(=O)N1C[C@H](Sc2ccccc2)C[C@H]1C(=O)O` and `C[C@H](N[C@@H](CCc1ccccc1)C(=O)O)C(=O)N1C[C@@H](Sc2ccccc2)C[C@H]1C(=O)O` are the same in IC50: 2 nM for the first, 2 nM for the second.

tested on: Rattus norvegicus; assay: % Inhibition of angiotensin-I induced pressor response in normotensive rats after intravenous dosing of 0.015 umol/kg; format: functional; settings: not given; in short: as §1

Compared with `C[C@H](N[C@@H](CCc1ccccc1)C(=O)O)C(=O)N1C[C@@H](C2CCCCC2)C[C@H]1C(=O)O`, `C[C@H](N[C@@H](CCc1ccccc1)C(=O)O)C(=O)N1CCC[C@H]1C(=O)O` [ENALAPRILAT ANHYDROUS] is lower in inhibition in vivo at 0.015 µmol/kg: 21% for the first, 11% for the second.

First: C[C@H](N[C@@H](CCc1ccccc1)C(=O)O)C(=O)N1C[C@H](Sc2ccccc2)C[C@H]1C(=O)O
Second: C[C@H](N[C@@H](CCc1ccccc1)C(=O)O)C(=O)N1C[C@@H](Sc2ccccc2)C[C@H]1C(=O)O
The inhibition in vivo at 0.015 µmol/kg of the first is higher: 57% for the first, 20% for the second.

`CS[C@@H]1C[C@@H](C(=O)O)N(C(=O)[C@H](C)N[C@@H](CCc2ccccc2)C(=O)O)C1` gave an inhibition in vivo at 0.015 µmol/kg of 29%.

tested on: Rattus norvegicus; assay: % Inhibition of angiotensin-I induced pressor response in normotensive rats after intravenous dosing of 0.5 umol/kg; format: functional; settings: not given; in short: as §2

With `O=C(O)[C@@H]1C[C@H](c2ccccc2)CN1C(=O)CP(=O)(O)CCCCc1ccccc1` the inhibition in vivo at 0.5 µmol/kg was 97%.
